From ChEMBL document CHEMBL1149773, “Synthesis, determination of the lipophilicity, anticancer and antimicrobial properties of some fused 1,2,4-triazole derivatives” (Eur J Med Chem, 2008)
In brackets after ≈: the same amount, converted by molar mass.

Tests used:
[1] = Lipophilicity, log kw in methanol aqueous system at pH 3.5; assay type: physicochemical
Summary of the method: (§1)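 RP-HPLC on an octadecyl silica column (150 × 4.6 mm, 5 µm) at 22 ± 1 °C, flow 1.0 mL min⁻¹, UV detection at 254 nm. Mobile phase was methanol, acetonitrile or dioxane with water and 0.01 M phosphate buffer pH 3.5 containing 0.05 M DEA. log k_W was extrapolated to pure water by regression.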

HeLa [2] = experiment: Antiproliferative activity against human HeLa cells assessed as cell viability at 100 uM by MTT assay; assay type: functional; settings: read-out: Activity
Summary of the method: (§2)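 Log-phase cells, kept in supplemented RPMI 1640 (HSF in DMEM/10% FBS) at 37 °C, 5% CO2, were exposed 24 h to 1, 50 or 100 µM compound from DMSO. They were washed, given 0.5 mg/mL MTT in HEPES buffer pH 7.4 for 45 min at 37 °C, and formazan was dissolved in DMSO and read at 570 nm. Values are % viability versus control from three independent measurements.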

[3] = Lipophilicity, log kw in dioxane aqueous system at pH 3.5; assay type: physicochemical; settings: buffer; summary of the method: as §1
[4] = Growth inhibition of human skin fibroblast at 25.3 uM; assay type: cell-based; settings: human skin fibroblasts, read-out: GI
Summary of the method: (§3)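 Vero, LS180, SiHa, T47D or primary HSF cells were seeded at 10^4 cells per mL and preincubated in microtiter plates. Compounds were added at 10 or 50 µg mL⁻¹ (printed µM equivalents depend on the compound) and incubated 72 h. End-point was BrdU labelling read spectrophotometrically on an ELISA reader. Growth inhibition is % versus untreated controls; triplicates.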

[5] = Growth inhibition of human skin fibroblast at 126.7 uM; assay type: cell-based; settings: human skin fibroblasts, read-out: GI; summary of the method: as §3
[6] = Antiproliferative activity against human skin fibroblast assessed as cell viability at 1 uM by MTT assay; assay type: cell-based; settings: human skin fibroblasts, read-out: Activity; summary of the method: as §2
T47D [7] = experiment: Growth inhibition of human T47D cells at 126.7 uM; assay type: functional; settings: read-out: GI; summary of the method: as §3
[8] = Growth inhibition of african green monkey Vero cells at 126.7 uM; assay type: cell-based; settings: chlorocebus sabaeus, read-out: GI; summary of the method: as §3
[9] = Growth inhibition of human LS180 cells at 25.3 uM; assay type: functional; settings: read-out: GI; summary of the method: as §3
[10] = Antiproliferative activity against human skin fibroblast assessed as cell viability at 50 uM by MTT assay; assay type: cell-based; settings: human skin fibroblasts, read-out: Activity
Summary of the method: (§4)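 MTT viability assay on primary human skin fibroblasts grown in DMEM with 10% FBS and penicillin/streptomycin. Compounds were dissolved in DMSO and given at 1, 50 or 100 µM for 24 h. Cells were washed in HEPES-buffered medium (pH 7.4) and then given MTT 0.5 mg mL⁻¹ for 45 min at 37 °C. Formazan was dissolved in DMSO and read at 570 nm. Viability is % of control; three independent measurements.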

[11] = Growth inhibition of african green monkey Vero cells at 25.3 uM; assay type: cell-based; settings: chlorocebus sabaeus, read-out: GI; summary of the method: as §3
[12] = Antiproliferative activity against human RPMI cells assessed as cell viability at 1 uM by MTT assay; assay type: functional; settings: read-out: Activity; summary of the method: as §2
HeLa [13] = experiment: Antiproliferative activity against human HeLa cells assessed as cell viability at 50 uM by MTT assay; assay type: functional; settings: read-out: Activity; summary of the method: as §2
[14] = Growth inhibition of human LS180 cells at 126.7 uM; assay type: functional; settings: read-out: GI; summary of the method: as §3
SiHa [15] = experiment: Growth inhibition of human SiHa cells at 126.7 uM; assay type: functional; settings: read-out: GI; summary of the method: as §3
[16] = Antiproliferative activity against human RPMI cells assessed as cell viability at 100 uM by MTT assay; assay type: functional; settings: read-out: Activity; summary of the method: as §2
[17] = Antiproliferative activity against human skin fibroblast assessed as cell viability at 100 uM by MTT assay; assay type: cell-based; settings: human skin fibroblasts, read-out: Activity; summary of the method: as §4
[18] = Lipophilicity, log kw in acetonitrile aqueous system at pH 3.5; assay type: physicochemical; summary of the method: as §1
HeLa [19] = experiment: Antiproliferative activity against human HeLa cells assessed as cell viability at 1 uM by MTT assay; assay type: functional; settings: read-out: Activity; summary of the method: as §2
[20] = Antiproliferative activity against human RPMI cells assessed as cell viability at 50 uM by MTT assay; assay type: functional; settings: read-out: Activity; summary of the method: as §2
SiHa [21] = experiment: Growth inhibition of human SiHa cells at 25.3 uM; assay type: functional; settings: read-out: GI; summary of the method: as §3
T47D [22] = experiment: Growth inhibition of human T47D cells at 25.3 uM; assay type: functional; settings: read-out: GI; summary of the method: as §3
Streptococcus pyogenes = experiment: Antimicrobial activity against Streptococcus pyogenes at 572.4 uM by disc-diffusion method; assay type: functional; settings: read-out: IZ
Summary of the method: (§5)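 Kirby–Bauer disc diffusion on Mueller-Hinton medium. Sterile 5 mm paper discs are impregnated with agent dissolved in DMSO and placed on inoculated agar. DMSO discs serve as solvent control. Plates are incubated 24 h at 35 °C. Inhibition zone diameter is scored as 0–10 mm resistant, 11–16 mm intermediate, or 17–25 mm susceptible. Each assay is run three times.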

Staphylococcus aureus [23] = experiment: Antimicrobial activity against Staphylococcus aureus ATCC 25923 at 572.4 uM by disc-diffusion method; assay type: functional; settings: read-out: IZ; summary of the method: as §5
Escherichia coli = experiment: microbe, parasite or virus in culture; settings: ATCC 25922, read-out: IZ
[24] = system: Staphylococcus epidermidis; experiment: Antimicrobial activity against Staphylococcus epidermidis at 572.4 uM by disc-diffusion method; assay type: functional; settings: read-out: IZ
Summary of the method: (§6)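 Kirby–Bauer disc diffusion: 5 mm paper discs soaked in compound solution in DMSO (100 or 200 µg/mL; reference drugs 200 µg/mL) and laid on inoculated Mueller-Hinton agar (bacteria) or Sabouraud agar (C. albicans, Aspergillus). DMSO discs were the control. Plates ran 24 h at 35 °C. Inhibition zone diameter was scored 0–10 mm R, 11–16 mm I, 17–25 mm S; triplicate.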

Klebsiella pneumoniae = experiment: Antimicrobial activity against Klebsiella pneumoniae at 572.4 uM by disc-diffusion method; assay type: functional; settings: read-out: IZ; summary of the method: as §6
Klebsiella aerogenes = experiment: Antimicrobial activity against Enterobacter aerogenes at 572.4 uM by disc-diffusion method; assay type: functional; settings: read-out: IZ; summary of the method: as §6
Pseudomonas aeruginosa [25] = experiment: Antimicrobial activity against Pseudomonas aeruginosa ATCC 27853 at 572.4 uM by disc-diffusion method; assay type: functional; settings: read-out: IZ; summary of the method: as §6
Streptococcus agalactiae = experiment: Antimicrobial activity against Streptococcus agalactiae at 572.4 uM by disc-diffusion method; assay type: functional; settings: read-out: IZ; summary of the method: as §5
Pseudomonas aeruginosa [26] = experiment: Antimicrobial activity against Pseudomonas aeruginosa ATCC 27853 after 24 hrs by microdilution assay; assay type: functional; settings: ATCC 27853, 24 h
Aspergillus sp. = experiment: Antimicrobial activity against Aspergillus sp. at 572.4 uM by disc-diffusion method; assay type: functional; settings: read-out: IZ; summary of the method: as §6
Staphylococcus aureus [27] = experiment: Antimicrobial activity against Staphylococcus aureus ATCC 25923 after 24 hrs by microdilution assay; assay type: functional; settings: ATCC 25923, 24 h
Proteus vulgaris = experiment: Antimicrobial activity against Proteus vulgaris at 572.4 uM by disc-diffusion method; assay type: functional; settings: read-out: IZ; summary of the method: as §6
Candida albicans = experiment: Antimicrobial activity against Candida albicans ATCC 10231 at 572.4 uM by disc-diffusion method; assay type: functional; settings: read-out: IZ; summary of the method: as §6

With Clc1ccc(N2CCn3c(COc4ccc(Cl)cc4Cl)nnc32)cc1 the logKw [1] was 4.85, the viability at 100 µM (HeLa [2]) was 56.3% and the logKw [3] was 4.15. It also gave an inhibition at 25.3 µM [4] of 7%, an inhibition at 126.7 µM [5] of 10% and a viability at 1 µM [6] of 83%. For the same compound, the inhibition of growth at 126.7 µM (T47D [7]) was 48%, the inhibition at 126.7 µM [8] was 28% and the inhibition of growth at 25.3 µM [9] was 48%. The viability at 50 µM [10] was 83.9%, the inhibition at 25.3 µM [11] was 20% and the viability at 1 µM [12] was 98.4%. It also gave a viability at 50 µM (HeLa [13]) of 59.9%, an inhibition of growth at 126.7 µM [14] of 54% and an inhibition of growth at 126.7 µM (SiHa [15]) of 41%. It also gave a viability at 100 µM [16] of 24.5%, a viability at 100 µM [17] of 86.8% and a logKw [18] of 3.75. For the same compound, the viability at 1 µM (HeLa [19]) was 68.4%, the viability at 50 µM [20] was 24.4% and the inhibition of growth at 25.3 µM (SiHa [21]) was 35%. The inhibition of growth at 25.3 µM (T47D [22]) was 28%.

CC1(C)S[C@@H]2[C@H](NC(=O)[C@H](N)c3ccccc3)C(=O)N2[C@H]1C(=O)O [AMPICILLIN] gave a zone of inhibition at 572.4 µM (Streptococcus pyogenes) of 17 mm, a zone of inhibition at 572.4 µM (Staphylococcus aureus [23]) of 17 mm and a zone of inhibition at 572.4 µM (Escherichia coli) of 17 mm. For the same compound, the zone of inhibition at 572.4 µM [24] was 11 mm, the zone of inhibition at 572.4 µM (Klebsiella pneumoniae) was 0 mm and the zone of inhibition at 572.4 µM (Klebsiella aerogenes) was 0 mm. The zone of inhibition at 572.4 µM (Pseudomonas aeruginosa [25]) was 11 mm, the zone of inhibition at 572.4 µM (Streptococcus agalactiae) was 17 mm and the MIC (Pseudomonas aeruginosa [26]) was over 358 µM. The zone of inhibition at 572.4 µM (Aspergillus sp.) was 0 mm, the MIC (Staphylococcus aureus [27]) was 35.8 µM (≈ 12.5 µg/mL) and the zone of inhibition at 572.4 µM (Proteus vulgaris) was 0 mm. For the same compound, the zone of inhibition at 572.4 µM (Candida albicans) was 0 mm.
